p47phox inh: p47phox (human) inhibition. p47phox/p22phox peptide binding, fluorescence polarization, 2 h. P14598. 0.53% of 220,000 active. AID 1274. inhibition, % at 24.7 µM;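 active means inhibition above about 30%, limit read from the data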
Target sequence (P14598 whole entry, looked up): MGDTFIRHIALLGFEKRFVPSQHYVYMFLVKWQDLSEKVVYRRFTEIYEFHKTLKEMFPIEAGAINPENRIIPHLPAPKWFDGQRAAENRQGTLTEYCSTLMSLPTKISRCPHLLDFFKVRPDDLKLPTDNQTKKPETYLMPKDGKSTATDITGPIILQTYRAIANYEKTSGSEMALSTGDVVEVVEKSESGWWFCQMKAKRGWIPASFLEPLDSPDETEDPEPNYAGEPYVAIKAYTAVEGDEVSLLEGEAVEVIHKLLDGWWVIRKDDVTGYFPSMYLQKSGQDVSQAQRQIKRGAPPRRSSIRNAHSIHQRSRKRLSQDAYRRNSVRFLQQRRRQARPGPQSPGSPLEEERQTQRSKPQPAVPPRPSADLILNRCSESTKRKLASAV
Yeast lifespan up: extends the lifespan of yeast; S. cerevisiae growth with nicotinamide, OD615; deaD strain in restrictive glucose medium; inhibition of the nicotinamide effect, % at 10 µM; 0.68% of 130,000 active;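 active means inhibition above a set limit, placed 3 SD over the median of all compounds, cut at about 26% in these data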
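Material: Modified budding yeast, DeaD strain | Medium: Restrictive glucose medium | Probe or stimulus: 1.5 mM nicotinamide | Dosing: Single dose 10 µM compound, 0.25% DMSO | Times: 48 h at 30 °C | Technique: OD615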
SDO1 yeast rescue: restores growth of sdo1-depleted yeast; S. cerevisiae sdo1-depleted JHY4D growth rescue, OD600 30 h; stronger effect = higher value; pdr5 snq2 efflux-pump mutant strain; z-score at 10 µM; 0.21% of 140,000 active;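 active means z-score above 3 at both the 24 hr and the 30 hr optical density reads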
RBBP9 inh: inhibitors of human serine hydrolase RBBP9; recombinant RBBP9, FP-Rh probe fluorescence polarization; inhibition, % at 7.94 µM; 0.2% of 220,000 active;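 active means inhibition above the campaign mean of all tested compounds plus 3 SD, cut at about 14% in these data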
Target sequence (O75884 whole entry, looked up): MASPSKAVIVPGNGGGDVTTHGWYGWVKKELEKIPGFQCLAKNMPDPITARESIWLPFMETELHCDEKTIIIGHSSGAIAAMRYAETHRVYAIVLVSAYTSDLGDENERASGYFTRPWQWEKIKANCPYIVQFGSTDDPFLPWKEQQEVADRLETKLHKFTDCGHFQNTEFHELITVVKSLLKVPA
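Controls: DMSO-treated enzyme wells and wells lacking RBBP9 | Material: RBBP9 protein | Technique: Fluorescence polarization | Replication: Single well per compound, no replicates | Buffer or medium: Tris-NaCl-Pluronic buffer, pH 8.0 | Timing: 30 min compound preincubation, 45 min probe labeling, 25 °C | Read-out basis: Percent inhibition from mP, scaled between DMSO and no-protein wells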
Yeast growth inh: chemicals that inhibit yeast BB579 growth in restrictive medium (lifespan-shortening candidates); S. cerevisiae BB579 growth, OD615, 48 h; inhibition, % at 10 µM; 0.51% of 140,000 active; AID 804;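 active means inhibition above a set limit, 3 SD over the mean compound inhibition, cut at about 44% in these data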
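controls = amphotericin B 10 µg/mL, positive | assay system = DeaD yeast strain BB579 | schedule = 48 h compound exposure at 30 °C after 4 h preincubation | detection = OD615 turbidity measurement | medium = restrictive CSMM-D medium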
Tb hexokinase: blocks Trypanosoma brucei hexokinase 1 activity; recombinant TbHK1, G6PDH-coupled NADH A340; inhibition, % at 10 µM; 0.11% of 220,000 active; AID 1430;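 active means inhibition of 50% or more in the single-dose primary screen; inactive means inhibition below 50%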
Numbers stand for hits; . = inactive; / = no result given. The list is not random: actives were taken first. Their share in the collection is about 1.6%.

SMILES | p47phox inh | Yeast lifespan up | SDO1 yeast rescue | RBBP9 inh | Yeast growth inh | Tb hexokinase
Cc1ccc(-c2ccc(=O)n(CC(=O)NCc3ccc(F)cc3)n2)cc1 | . | / | / | . | / | .
CN(C)c1ccc(N=Nc2ccccc2C(=O)OCC(=O)Nc2ccccc2C(F)(F)F)cc1 | . | 29 | . | . | . | .
Cc1ccc(/C=C2\SC(N3CCCC3)=NC2=O)cc1 | . | / | / | . | / | .
CC(C)c1ccc(NC(=S)NCCc2c[nH]c3ccccc23)cc1 | . | . | . | . | 55 | .
O=S1(=O)CCN(OCc2ccc(F)cc2Cl)CC1 | . | / | / | . | / | .
Cc1cc(C(=O)COc2ccccc2C(N)=O)c(C)n1C1CC1 | . | / | / | . | / | .
CNC(=S)NNC(=O)c1cc(C(C)(C)C)nn1Cc1ccc(F)cc1 | . | / | / | . | / | .
Cc1ccc(C(=O)c2ccc(C)cc2)cc1 | . | / | / | . | / | .
CCOc1cc(/C=C\[N+](=O)[O-])ccc1OCC(=O)N1CCOCC1 | . | / | / | . | / | .
CC(=O)Nc1nc(CCN2C(=O)c3ccccc3C2=O)cs1 | 45.3 | / | / | . | / | .
Cc1ccc(C(=O)c2no[n+]([O-])c2C(=O)c2ccc(C)cc2)cc1 | . | 27 | . | . | . | .
CCOc1ccccc1N1CCN(Cc2cnc(-c3ccccc3)[nH]2)CC1 | . | / | / | . | / | .
CCCCn1c(O)c(N=NC(=O)c2ccco2)c2ccccc21 | . | . | . | . | . | .
Oc1ccc2ccccc2c1N=Nc1ccccn1 | . | . | . | . | 90 | .
CC12CC3CC(C)(C1)CC(CN1CCOCC1)(C3)C2 | 39 | . | . | . | . | .
COC(=O)/C=c1/sc2nc3ccccc3n2c1=O | . | . | . | . | . | .
CCC1C(=O)CC(c2ccc([N+](=O)[O-])cc2)NC1c1ccc([N+](=O)[O-])cc1 (stereo not drawn) | . | / | / | . | / | .
CCOC(=O)c1sc(NC(=O)CSC(=S)N2CCN(C)CC2)nc1C | . | / | / | . | / | .
COc1cc2c(cc1OC)CN(C(=O)c1ccc(S(=O)(=O)N3CCCCC3)cc1)CC2 | 49.2 | . | . | . | . | .
CCOC(=O)COc1ccccc1/C=C\[N+](=O)[O-] | . | 44 | . | . | . | .
CCCC(C)NC(=O)CSc1nnc2ccccn12 (stereo not drawn) | . | / | / | . | / | .
O=C1CNC(=S)N1CCc1ccc(O)c(O)c1 | . | / | / | . | / | .
Cc1nc(N2CCN(C)CC2)c2sc(=S)n(-c3ccccc3)c2n1 | . | . | . | . | . | .
CCOC(=O)Cc1csc(NC(=O)c2c(O)c3ccccc3n(CC(C)C)c2=O)n1 | . | 69 | . | . | . | .
CC(C(=O)NCC1CCCO1)c1ccc([N+](=O)[O-])cc1 (stereo not drawn) | . | / | / | . | / | .
SMILES | p47phox inh | Yeast lifespan up | SDO1 yeast rescue | RBBP9 inh | Yeast growth inh | Tb hexokinase
O=C1/C(=C/c2ccc([N+](=O)[O-])cc2)C=C(c2ccccc2)N1c1ccc(O)cc1 | 56 | . | . | . | . | .
CC(=O)NCCc1nc2ccccc2n1CCOc1ccccc1 | . | / | / | . | / | .
O=C(O)c1ccc(N/N=C/c2ccc(F)c(F)c2)cc1 | . | . | . | . | . | .
Cc1cccc2cc(C#N)c(SCC(=O)NCC3CCCO3)nc12 (stereo not drawn) | . | / | . | . | . | .
O=C(Cc1nc2ccccc2[nH]1)c1cccc([N+](=O)[O-])c1 | . | / | / | . | / | .
Cc1cc(C(=O)OCC(=O)NCc2ccco2)c(C)n1-c1ccc(F)cc1 | . | . | . | . | . | .
CCOc1ccccc1NC(=O)COC(=O)c1cc[n+]([O-])cc1 | . | / | / | . | / | .
C/C(=N\NS(=O)(=O)c1ccc([N+](=O)[O-])cc1)c1ccc(NC(=O)c2ccco2)cc1 | . | / | / | . | / | .
CC(C)(C)NC(=O)NC(=O)COC(=O)c1cccc(OC(F)F)c1 | . | / | / | . | / | .
Cc1ccccc1NC(=S)c1nc2ccccc2[nH]1 | . | . | . | . | 49.7 | .
COC(=O)c1ccc2c(=O)n(Cc3ccco3)c(SCC(=O)Nc3cc(C)on3)nc2c1 | . | / | / | . | / | .
CCOC(=O)c1cnc2ccc(C(=O)OC)cc2c1Nc1cccc(C(=O)O)c1 | 42 | / | / | . | / | .
O=C(COc1ncnc2ccc(Br)cc12)NCc1ccco1 | . | / | / | . | / | .
O=C(COC(=O)c1ccccc1C(=O)c1ccc(Cl)cc1)NCC1CCCO1 (stereo not drawn) | . | / | / | . | / | .
CCN(CC)CCn1c(=S)[nH]c2cc(C(=O)N3CC=C(c4ccccc4)CC3)ccc2c1=O | . | / | / | . | / | .
Cc1ccc(Cn2cc(SCC(N)=O)c3ccccc32)cc1 | 37 | / | / | . | / | .
C/C(=N\NC(=S)NCCc1ccccc1)c1cccs1 | . | . | . | . | . | .
COc1ccc([N+](=O)[O-])cc1NC(=O)c1cccs1 | . | / | / | . | / | .
CCc1ccc(C(=O)CN2C(=O)NC(C)(CCc3ccccc3)C2=O)cc1 (stereo not drawn) | . | 46.2 | . | . | . | .
Cc1ccc2c(c1)N(CC(=O)OC(CC(C)C)C(=O)NC1CCCC1)C(=O)CO2 (stereo not drawn) | . | . | . | . | . | .
COc1ccc(OC)c(NC(=O)CSc2nncc3ccc(OC)c(OC)c23)c1 | . | / | / | . | / | .
Cc1ccc2c(c1)c1c3n2CCN(C(=O)CN2CCN(C)CC2)C3CCC1 (stereo not drawn) | . | . | . | . | . | .
CCCC(=O)Nc1ccccc1Sc1ncnc2scc(-c3ccccc3)c12 | . | 44 | . | . | . | .
COc1cccc(-c2cc(C(=O)Nc3cnn(Cc4ccccc4C)c3)no2)c1 | 70 | . | . | . | . | .
COc1ccccc1Oc1ccc2c(c1)C(=O)N(c1cccc3ncccc13)C2=O | 36 | . | . | . | . | .
SMILES | p47phox inh | Yeast lifespan up | SDO1 yeast rescue | RBBP9 inh | Yeast growth inh | Tb hexokinase
COc1ccc(NC(=O)c2cccnc2N2CCOCC2)cc1 | . | / | / | . | / | .
Oc1ccc(-c2csc(-c3ccccc3)n2)cc1O | . | . | . | . | 83 | .
S=C1NCN(C2CCCCC2)CN1CCc1ccccc1 | . | / | / | . | / | .
C=CCON1C(=O)C(=O)N(OCC=C)[C@H]2CCCC[C@H]21 | . | / | / | . | / | .
Cc1ccccc1NC(=O)Cn1c(O)c(N=NC(=O)c2ccccc2O)c2ccccc21 | 50 | . | . | . | . | .
Cc1cc(OCC(=O)Nc2ccc(F)c(F)c2)nc(C(C)C)n1 | 165 | . | . | . | . | .
CC(C)C1=Nc2cccc3cccc(c23)N1 | 150 | . | . | . | . | .
COc1ccc(NC(=O)CC(NCCc2ccccc2)C(=O)O)c(OC)c1 (stereo not drawn) | . | . | . | . | . | .
CCCN(CCC)S(=O)(=O)c1cccc(C(=O)Nc2ccc3c(c2)OCO3)c1 | 165.4 | . | . | . | . | .
CC1(C)NC(=O)N(CC(O)COC2CCCCC2)C1=O (stereo not drawn) | 41 | . | . | . | . | .
COc1ccccc1-c1cc(SC)c(C#N)c(=O)o1 | . | 26.5 | . | . | . | .
CCOc1ccc(NCc2nc3ccccc3n2CCOc2ccccc2)cc1 | . | 41.8 | . | . | 48.3 | .
COc1ccc(-c2nc(C(N)=O)c3[nH]c(=O)n(-c4cccc(Cl)c4)c3n2)cc1OC | 37 | . | . | . | . | .
c1ccc2c(c1)nnn1c3ccccc3nc21 | . | . | . | . | 65 | .
O=C(N=Nc1c(O)n(C2OC(=O)c3ccccc32)c2ccccc12)c1ccco1 (stereo not drawn) | 30.9 | / | / | . | / | .
